# Screening results from PubChem.
# TRPC6 activator: mouse TRPC6 channel activation; Q61143; HEK293-TRPC6 membrane potential dye fluorescence; active compounds read high; B-score at 10 µM; actives 0.13% (n = 310,000);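 active means B-score of the integrated fluorescence ratio above library mean plus 3 SD, and starting fluorescence ratio within library mean plus 5 SD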;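 further: higher score means more depolarization so channel activation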
# TRPC4 act: TRPC4 (mouse) channel activation; B-score at 10 µM; HEK293 TRPC4beta/mu-opioid, Fluo4 calcium fluorescence; active compounds read high; Q9QUQ5; actives 0.49% (n = 310,000);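 active means B-score above 5 SD of library B-scores, and initial fluorescence ratio not above library mean plus 5 SD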;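 further: positive B-score marks a calcium rise read as TRPC4 activation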
# Target sequence (Q9QUQ5 whole entry, looked up): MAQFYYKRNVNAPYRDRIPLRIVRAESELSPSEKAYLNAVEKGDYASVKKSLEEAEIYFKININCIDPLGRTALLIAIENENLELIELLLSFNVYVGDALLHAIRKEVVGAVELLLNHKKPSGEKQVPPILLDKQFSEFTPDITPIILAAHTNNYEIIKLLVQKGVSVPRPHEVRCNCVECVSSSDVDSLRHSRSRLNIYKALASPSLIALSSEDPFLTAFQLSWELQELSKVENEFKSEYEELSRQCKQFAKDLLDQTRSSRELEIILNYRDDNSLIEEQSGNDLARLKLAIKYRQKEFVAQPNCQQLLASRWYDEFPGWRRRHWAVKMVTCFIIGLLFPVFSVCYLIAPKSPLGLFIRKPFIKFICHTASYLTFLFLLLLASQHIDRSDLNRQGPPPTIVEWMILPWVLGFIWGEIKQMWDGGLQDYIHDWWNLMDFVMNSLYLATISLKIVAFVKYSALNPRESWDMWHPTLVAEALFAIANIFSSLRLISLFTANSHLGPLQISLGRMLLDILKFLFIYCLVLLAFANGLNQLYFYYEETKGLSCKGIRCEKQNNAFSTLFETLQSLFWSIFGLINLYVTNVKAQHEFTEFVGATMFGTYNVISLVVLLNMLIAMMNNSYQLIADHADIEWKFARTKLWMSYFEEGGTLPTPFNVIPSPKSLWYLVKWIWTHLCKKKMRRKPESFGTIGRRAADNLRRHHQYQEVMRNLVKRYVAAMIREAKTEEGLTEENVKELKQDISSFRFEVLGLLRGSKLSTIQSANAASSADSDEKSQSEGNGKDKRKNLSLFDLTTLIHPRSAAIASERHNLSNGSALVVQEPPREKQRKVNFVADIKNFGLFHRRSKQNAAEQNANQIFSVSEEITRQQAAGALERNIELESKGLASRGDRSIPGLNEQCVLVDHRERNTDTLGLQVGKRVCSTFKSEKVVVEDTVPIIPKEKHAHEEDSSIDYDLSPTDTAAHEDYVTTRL
#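 system = HEK293 cells stably co-expressing mouse TRPC4beta and mu-opioid receptor | schedule = Fluo4 dye loading 45 min at room temperature, 110 s recording | measure = B-scored integrated calcium fluorescence ratio | signal = Fluo4 calcium-sensitive dye fluorescence, kinetic, 1 Hz baseline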
# Kir21 block: blocks the mouse Kir2.1 inward-rectifier potassium channel; P35561; HEK293-Kir2.1, FluxOR thallium flux fluorescence; active compounds read low; B-score at 10 µM; actives 0.85% (n = 310,000); AID 1672;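 active means fluorescence ratio B-score at or below minus 3 SD of library scores, with starting-brightness B-score within 2 SD, cut at about -4.2 in these data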;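 further: channel flux triggered by added potassium and thallium sulfate stimulus; B-score of peak minus minimum fluorescence over baseline after thallium stimulus; more negative B-score means stronger Kir2.1 block with less thallium influx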
# TRPC4 potent: allosterically enhances the mouse TRPC4 cation channel; Q9QUQ5; HEK293 TRPC4beta/mu-opioid, DAMGO EC20, Fluo-4 Ca2+ flux; active compounds read high; B-score at 10 µM; actives 0.42% (n = 310,000); AID 2227;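 active means B-score of calcium response area above 5 SD of library B-scores, with initial fluorescence ratio within 5 SD of library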;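 further: B-score of integrated fluorescence ratio over time as area under calcium response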
# TRPC4 block: blocks the mouse TRPC4 cation channel; actives 0.39% (n = 300,000); B-score at 10 µM; HEK293 TRPC4beta/mu-opioid, DAMGO-evoked Fluo4 calcium flux; active compounds read low; Q9QUQ5;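 active means B-score over 3 SD under the library average, no early fluorescence shift, positive overall ratio signal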
#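 test system = HEK293 cells with stable TRPC4beta plus mu-opioid receptor expression | detection = Fluo4 Ca2+ flux fluorescence | read-out = integrated fluorescence ratio relative to baseline, converted to per-well B score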
# TRPC6 inh: blocks the mouse TRPC6 cation channel; Q61143; HEK293-TRPC6, membrane potential dye, ACh-evoked depolarization; active compounds read low; B-score at 10 µM; actives 1.1% (n = 310,000); AID 2553;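 active means B-score under library mean minus 3 SD, initial fluorescence not abnormally high, positive integrated signal ratio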;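 further: B-score derived from integrated fluorescence ratio over the kinetic read; more negative B-score means stronger inhibition of depolarization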
# TRPC4 sel inh 2: mouse TRPC4 off-target activity of TRPC6 inhibitors, second screen; shares compounds with TRPC6 inh; HEK293 TRPC4/MOR, membrane potential dye fluorescence; channel activated by saturating DAMGO dose; inhibition, % at 10 µM; actives 42% (n = 920); AID 2776;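 active means compounds whose fluorescence signal differed from control wells by over 3 SD, either direction, in both duplicate plates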
# TRPC4 spec: tests whether TRPC6 inhibitors also affect mouse TRPC4 | shares compounds with TRPC6 inh | HEK293 TRPC4/mu-opioid, membrane potential fluorescence | activity change, negative = inhibition, % at 10 µM | actives 61% (n = 920) | AID 2777;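 active means rise or fall in signal beyond 3 SD of buffer-only wells in both replicate plates, either sign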;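 further: integrated kinetic ratio of fluorescence range over baseline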
# HEK293 MPD ctr 2-1: parental HEK293 nonspecific activity of TRPC6 inhibitors, second screen. shares compounds with TRPC6 inh. parental HEK293 membrane potential dye fluorescence; maximal acetylcholine challenge after compound addition. signal change vs control, % at 10 µM. actives 31% (n = 920);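 active means membrane potential signal moving either way by over 3 SD of the maximum-effect control, in both duplicate plates, meaning non-specific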
# HEK293 MPD ctr-1: checks TRPC6 inhibitor effects in parental HEK293 cells; shares compounds with TRPC6 inh; membrane potential signal change, % at 10 µM; parental HEK293 membrane potential dye fluorescence; AID 2780; actives 60% (n = 920);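 active means membrane potential signal shifting up or down by more than 3 SD of buffer-only wells, on both duplicate plates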
# HEK293 MPD ctr-2: checks TRPC6 modulator effects in parental HEK293 cells; shares compounds with TRPC6 inh; membrane potential dye fluorescence; actives 51% (n = 2,400); membrane potential signal change, % at 10 µM;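 active means membrane potential signal moves up or down beyond 5 SD from buffer-only wells, on both duplicate plates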
# HEK293 MPD ctr 2-2: second counter-screen for TRPC6 modulators: effect in parental HEK293 cells; AID 488926; inhibition, % at 10 µM; membrane potential dye fluorescence; after compound, maximal acetylcholine stimulation; shares compounds with TRPC6 inh; actives 14% (n = 2,400);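 active means membrane potential signal drops by more than 5 SD from the mean control signal, in both duplicate plates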;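 further: plate controls were acetylcholine ECmax control wells for no effect and buffer only wells for full effect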
# TRPC4 ctr mod: mouse TRPC4 off-target activity of TRPC6 modulators; shares compounds with TRPC6 inh; HEK293 TRPC4/mu-opioid, membrane potential fluorescence; percent change from control (negative = decrease, positive = increase), % at 10 µM; actives 69% (n = 2,400);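 active means membrane potential signal moved up or down beyond 5 SD of buffer control wells, in both duplicate plates, actives on both sides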;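 further: plate controls were assay buffer wells for no effect and DAMGO maximal-effect wells for full effect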
# TRPC4 ctr inh 2: second selectivity test of TRPC6 modulators against mouse TRPC4; actives 55% (n = 2,400); inhibition, % at 10 µM; AID 488928; shares compounds with TRPC6 inh; HEK293 TRPC4/mu-opioid, membrane potential dye fluorescence; stimulated with maximal-effect DAMGO;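 active means drop in membrane potential signal beyond 5 SD of the control wells in both duplicate plates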;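 further: TRPC4 counter screen for TRPC6 hits run under conditions tuned for TRPC6 not TRPC4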
# TRPC6 inh conf: mouse TRPC6 inhibitor confirmation; shares compounds with TRPC6 inh; HEK293-TRPC6, membrane potential dye, ACh-evoked depolarization; inhibition, % at 10 µM; actives 43% (n = 3,300); AID 488960;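 active means fluorescence ratio falls more than 5 SD below the full-stimulation control mean, in both duplicate runs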;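 further: integrated fluorescence ratio of peak minus minimum over baseline after agonist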
# TRPC6 act confirm: mouse TRPC6 activator confirmation. HEK293-TRPC6 membrane potential dye fluorescence, FDSS. shares compounds with TRPC6 inh. activation, % at 10 µM. actives 11% (n = 2,800);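 active means ratio signal rise beyond 5 SD above unstimulated control wells' mean, seen in both duplicate runs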;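 further: plate controls were buffer EC0 wells for no effect and acetylcholine ECmax response for full effect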
# Active calls of the source: *; i = inactive; / = no result given. In the library only some 2.9% were active in any assay of this set; here they are far more common.
SMILES,TRPC6 activator,TRPC4 act,Kir21 block,TRPC4 potent,TRPC4 block,TRPC6 inh,TRPC4 sel inh 2,TRPC4 spec,HEK293 MPD ctr 2-1,HEK293 MPD ctr-1,TRPC6 inh conf,TRPC6 act confirm,others
O=C(CCCOc1ccc(Cl)cc1Cl)N1CCN(c2ccccn2)CC1,i,i,-2.4,i,i,-9.3*,i,0.1%*,i,1.5%*,i,/,
COC(=O)c1ccccc1NC(=O)COC(=O)C1CCCCC1,i,i,2.3,i,i,-5*,/,/,/,/,41%*,/,HEK293 MPD ctr-2=142%*;HEK293 MPD ctr 2-2=i;TRPC4 ctr mod=31%*;TRPC4 ctr inh 2=i
COC(=O)[C@H](CC(C)C)NC(=O)NCc1ccc(Cl)cc1,i,i,0.93,i,i,i,/,/,/,/,/,/,
COc1ccc(C(=O)N2CCCC2(C#N)c2ccccc2)cc1[N+](=O)[O-] (stereo unspecified),i,i,-0.43,i,i,-7.6*,i,0.7%*,i,i,i,i,
Cc1ccc(NC2=C(N3CCOCC3)C(=O)c3ccccc3C2=O)cc1,i,i,-0.87,i,i,-5.5*,/,/,/,/,i,i,HEK293 MPD ctr-2=i;HEK293 MPD ctr 2-2=i;TRPC4 ctr mod=-31%*;TRPC4 ctr inh 2=78%*
COc1ccc(S(=O)(=O)N(CC(C)C)C2CCS(=O)(=O)C2)cc1OC (stereo unspecified),i,i,-3.4,i,i,i,/,/,/,/,/,/,
CN(C)CCCNc1cc(-c2ccccc2)nc2cc(-c3cccc(F)c3)nn12,i,i,-2.2,i,i,-5.1*,/,/,/,/,46%*,i,HEK293 MPD ctr-2=i;HEK293 MPD ctr 2-2=i;TRPC4 ctr mod=-11%*;TRPC4 ctr inh 2=50%*
O=C1N[C@@H](Cc2ccccc2)C(=O)N2[C@@H]1C[C@]1(Br)c3ccccc3N(S(=O)(=O)c3ccccc3)[C@H]21,i,i,-0.91,i,i,i,/,/,/,/,/,/,
O=C1CCCC(=O)N1c1ccc(N2CCOCC2)c([N+](=O)[O-])c1,i,i,0.4,i,i,i,/,/,/,/,/,/,
CC1CCCN(C(=O)COC(=O)c2cc(-c3cccs3)nn2-c2ccccc2)C1 (stereo unspecified),i,i,0.46,i,i,-6.5*,/,/,/,/,50%*,/,HEK293 MPD ctr-2=113%*;HEK293 MPD ctr 2-2=i;TRPC4 ctr mod=18%*;TRPC4 ctr inh 2=i
CCn1c(/N=C/c2c[nH]c3ccccc23)nc2ccccc21,i,i,0,i,i,-8.1*,75%*,-9.7%*,i,-165%*,53%*,i,
Cc1ccc(F)cc1CNC(=O)C1CCC(=O)N(C2CC2)C1 (stereo unspecified),i,i,0.47,i,i,i,/,/,/,/,/,/,
CC(=O)Nc1ccc(C=C(C(C)=O)C(C)=O)cc1,i,i,-2.4,i,i,i,/,/,/,/,/,/,
COc1ccccc1-c1cc(-c2ccccc2)nc(SC(C(N)=O)c2ccccc2)c1C#N (stereo unspecified),i,i,-0.06,i,i,i,/,/,/,/,/,/,
COc1ccc([N+](=O)[O-])cc1NC(=O)C(C)N1CCCC1 (stereo unspecified),i,i,0.07,i,i,-6.1*,/,/,/,/,72%*,i,HEK293 MPD ctr-2=i;HEK293 MPD ctr 2-2=86%*;TRPC4 ctr mod=i;TRPC4 ctr inh 2=i
CCOC(=O)/C(C(=Nc1ccccc1)Nc1ccccc1)=C(\C)O,i,i,-0.68,i,i,i,/,/,/,/,/,/,
COc1ccccc1N1N=C(c2ccc([N+](=O)[O-])cc2)CC1c1ccccc1 (stereo unspecified),13*,i,-0.04,i,i,i,/,/,/,/,i,44%*,HEK293 MPD ctr-2=i;HEK293 MPD ctr 2-2=i;TRPC4 ctr mod=23%*;TRPC4 ctr inh 2=i
COc1ccc(OCC(=O)NC2CCCN(Cc3ccc(Cl)cc3)C2)cc1 (stereo unspecified),i,i,-1.4,15*,i,-6.2*,/,/,/,/,50%*,/,HEK293 MPD ctr-2=116%*;HEK293 MPD ctr 2-2=i;TRPC4 ctr mod=24%*;TRPC4 ctr inh 2=i
CCOC(=O)c1cc2sccc2n1CCCN1C(=O)c2ccccc2C1=O,i,i,-0.27,i,i,i,/,/,/,/,/,/,
Cn1c(=O)c(C(=O)Nc2ccccc2S(N)(=O)=O)c(O)c2ccccc21,i,i,1.6,i,i,i,/,/,/,/,/,/,
CCOc1ccccc1Nc1cc(C)nc2ccc(C)cc12,i,i,-3.2,i,i,-7.7*,46%*,-13%*,i,-209%*,62%*,i,
O=C(NCc1ccco1)/C(=C\c1cccnc1)NC(=O)c1ccccc1F,i,i,1.1,i,i,i,/,/,/,/,/,/,
CC(OC(=O)CNC(=O)c1ccc(Cl)c(Cl)c1)C(=O)N1CCOCC1 (stereo unspecified),i,i,1.8,i,i,i,/,/,/,/,/,/,
CN(C)C(=O)N1CCCC(C(=O)NCc2ccccc2Cl)C1 (stereo unspecified),i,i,0.05,i,i,-5.3*,/,/,/,/,i,i,HEK293 MPD ctr-2=i;HEK293 MPD ctr 2-2=i;TRPC4 ctr mod=i;TRPC4 ctr inh 2=i
N=c1sccn1CC(=O)Nc1cc(Cl)ccc1Oc1ccccc1,i,i,-4.8*,i,i,-9.6*,24%*,i,i,i,69%*,i,
COc1ccccc1NC(=O)COC(=O)CCn1c(C)csc1=O,i,i,0.23,i,i,i,/,/,/,/,/,/,
